Diaphorase act: activates diaphorase or chemically reduces, flagging diaphorase assay artifacts; Diaphorase/resazurin coupled assay, resorufin fluorescence, 16 min; hits give high values; 1 = vehicle wells, 0 = NADH-free wells; activation factor at 20 µM; 190,000 compounds, 0.005% hits; AID 1229;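 active = diaphorase activity raised at least twofold by the compound at 20 µM; inactive = activation factor below 2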
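System – purified diaphorase enzyme from Clostridium kluyveri · Input – enzyme 0.07 U/mL final · Also added – final NADH 0.114 mM, resazurin 0.1 mM · Measured by – fluorescence of resorufin, 544 nm excitation, 590 nm emission · Timing – 16 min enzyme reaction, ambient temperature · Measure – resorufin increase flagging diaphorase activators or reducers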
Lmaj promast: inhibitors of Leishmania major promastigote growth; Leishmania major promastigotes, resazurin fluorescence viability; inhibition, % at 10 µM; 200,000 compounds, 9% hits; AID 1063; in the data active = inhibition above about 50%;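 also: promastigotes grown with compound for 44 hours at 28 °C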
PMI activator: increases human mannose-6-phosphate isomerase activity; purified human PMI, coupled resazurin fluorescence, 20 min; hits give high values; 1 = vehicle control, 0 substrate-free wells; AID 1214; activation factor at 20 µM; 190,000 compounds, 0.005% hits;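 active = activation factor of 2 or more at 20 µM, relative to plate controls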
Target sequence (P34949 whole entry, looked up): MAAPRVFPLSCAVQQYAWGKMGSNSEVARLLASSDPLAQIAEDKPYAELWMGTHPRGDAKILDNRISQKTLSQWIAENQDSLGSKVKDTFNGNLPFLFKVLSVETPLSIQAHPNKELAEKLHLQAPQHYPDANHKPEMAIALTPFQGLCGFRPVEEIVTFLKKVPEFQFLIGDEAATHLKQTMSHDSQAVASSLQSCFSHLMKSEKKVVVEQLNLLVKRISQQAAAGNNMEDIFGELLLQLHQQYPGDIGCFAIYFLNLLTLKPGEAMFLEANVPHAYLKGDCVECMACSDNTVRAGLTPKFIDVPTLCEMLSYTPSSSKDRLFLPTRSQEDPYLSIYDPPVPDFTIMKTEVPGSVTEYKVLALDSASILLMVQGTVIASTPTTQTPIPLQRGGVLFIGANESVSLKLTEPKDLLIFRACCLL
PMI act satM6P: increases human PMI activity with near-saturating mannose 6-phosphate; coupled PMI enzyme assay, resazurin fluorescence, 20 min; hits give high values; 1 = untreated enzyme, 0 = substrate-free blank; P34949; 190,000 compounds, 0.34% hits; activation factor at 20 µM;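 active = activation factor of 2 or more at 20 µM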
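assay system = human phosphomannose isomerase with PGI, G6PDH, diaphorase coupling enzymes | quantity = 15 ng/mL PMI | incubation = enzyme reaction with compound 20 min at room temperature | medium = HEPES pH 7.4 buffer with MgCl2 and Tween-20 | compound dosing = one concentration, 20 µM, in 1% DMSO | measured by = Diaphorase-driven resazurin-to-resorufin fluorescence, excitation 544, emission 590 nm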
WT yeast gro inh: growth inhibition of WT yeast, mitochondrial fusion screen | mitochondrial fusion phenotypic screen, WT strain | inhibition, % at 10 µM | 190,000 compounds, 2.1% hits; in the data active = inhibition above about 58%; tested in S. cerevisiae
Starred values were filed as active, the others as inactive; x = no result shown. This is a sample that favours compounds with a hit; in the whole collection about 10% have one here.

SMILES | Diaphorase act | Lmaj promast | PMI activator | PMI act satM6P | WT yeast gro inh
COC(=O)C(O)(c1ccc(N(C)C)cc1)C(F)(F)F (stereo not given) | 1 | -0.4 | 1 | 1 | -13.3
CCOC(=O)C(O)(c1cn(C)c2ccccc12)C(F)(F)F (stereo not given) | 1 | 0.0 | 1 | 1.1 | 13.0
CCCCn1c(O)c(C(C)=NCC2CCCO2)c(=O)[nH]c1=O (stereo not given) | 0.9 | -0.2 | 1.1 | 1.1 | 12.4
CC/C(=N\N1CCN(C)CC1)c1c(O)[nH]c(=O)[nH]c1=O | 0.9 | -3.7 | 0.9 | 1 | -3.6
Cc1cc(S(=O)(=O)NC(C)C)ccc1OCC(=O)N1CCN(Cc2ccc3c(c2)OCO3)CC1 | 0.9 | 96.0* | 1 | 1 | -16.1
NC(=O)CN1CC(c2ccccc2)CC1=O (stereo not given) | 0.9 | 5.0 | 1 | 1 | 9.8
OCCNc1c2c(nc3ccccc13)CCCC2 | 1 | 0.5 | 1.2 | 1 | 65.5*
CCN1CCN(C(=O)COc2ccc(S(=O)(=O)NC(C)C)cc2)CC1 | 1 | -2.9 | 1 | 1 | -0.2
Cc1cc(C=C2C(=O)NC(=S)NC2=O)c(C)n1C1CCCC1 | 0.8 | 63.1* | 1.6 | 2.1* | -2.6
Cc1ccc(C2=CCNCC2)cc1 | 1 | -12.4 | 1.1 | 1 | -7.5
CCc1ccc(OCC(=O)N2CCN(Cc3ccc4c(c3)OCO4)CC2)cc1 | 0.8 | 83.3* | 0.9 | 1 | 53.3
ON1C2CCCCC2N(O)C1c1ccccc1F (stereo not given) | 0.9 | -0.9 | 1.2 | 1.3 | -3.5
Cc1ccc(-n2cc(CNC(C)Cc3cnccn3)c(-c3cccc(C)c3)n2)cc1 (stereo not given) | 1.2 | 65.1* | 1 | 1.1 | 65.7*
CC(C)NS(=O)(=O)c1ccc(OCC(=O)N2CCN(Cc3ccc4c(c3)OCO4)CC2)c(Cl)c1 | 0.8 | 55.9* | 0.9 | 1 | 2.0
Cc1cc(N2C(=O)C3CCCN3C2c2ccccc2)no1 (stereo not given) | 1.1 | -6.4 | 1.1 | 1.1 | -4.6
O=C(COc1ccccc1F)N1CCN(CCN2C(=O)c3cccc4cccc(c34)C2=O)CC1 | 0.9 | 44.5 | 0.9 | 0.9 | -0.1
CCOC(=O)C(O)(c1ccc(N(C)C(=O)COc2ccccc2)cc1)C(F)(F)F (stereo not given) | x | 25.4 | x | x | x
Cc1ccc(-c2nc3ccccc3c(=O)n2-c2ccccn2)cc1 | 0.9 | -2.7 | 0.9 | 1 | -3.5
COC(=O)C(O)(c1ccc(N(C)C(=O)c2ccc(Cl)c(Cl)c2)cc1)C(F)(F)F (stereo not given) | 0.9 | 63.9* | 1 | 1 | -3.9
CSc1ccc(CN2CCN(C(=O)COc3cccc(C)c3)CC2)cc1 | 0.9 | 86.6* | 0.9 | 0.9 | 54.7
CCOC(=O)C(O)(c1ccc(N(C)C(=O)c2ccc(Cl)c(Cl)c2)cc1)C(F)(F)F (stereo not given) | 0.8 | 97.2* | 0.9 | 0.9 | 25.9
Cc1ccc(C)c(C2(O)CC(C)N(C)CC2C)c1 (stereo not given) | 0.9 | 11.2 | 1.1 | 1 | -2.2
CCOC(=O)N(C)c1ccc(C(O)(C(=O)OC)C(F)(F)F)cc1 (stereo not given) | 1 | 92.6* | 1 | 1 | -6.4
COC(=O)C(O)(c1ccc(N(C)C(=O)c2cccs2)cc1)C(F)(F)F (stereo not given) | x | 97.0* | x | x | -1.7
Cc1ccc(-c2nc(N(C)C3CCN(C)CC3)c3ccccc3n2)cc1 | 1.1 | 99.0* | 1.1 | 1 | 38.3
SMILES | Diaphorase act | Lmaj promast | PMI activator | PMI act satM6P | WT yeast gro inh
CCn1c(=O)cc(OCC(=O)N2CCN(Cc3ccc4c(c3)OCO4)CC2)c2ccccc21 | 0.8 | -1.7 | 1 | 1 | 13.6
Cc1cc(S(=O)(=O)NCC(C)C)ccc1OCC(=O)N1CCN(Cc2ccccc2)CC1 | 1.1 | 22.0 | 1 | 1.1 | -3.0
OC(CNC1CCCCC1)C(F)(F)F (stereo not given) | 1 | -3.7 | 1.1 | 1 | 4.9
Nc1c(C(=O)OCC2CCCO2)c2nc3ccccc3nc2n1Cc1cccs1 (stereo not given) | 0.7 | 95.3* | 0.8 | 0.5 | 20.8
O=C(COc1ccccc1)N1CCN(CCN2C(=O)c3cccc4cccc(c34)C2=O)CC1 | 0.9 | 58.3* | 1.1 | 1.1 | 16.6
Nc1c(C(=O)NC2CCCC2)c2nc3ccccc3nc2n1CC1CCCO1 (stereo not given) | 0.6 | 50.7* | 0.7 | 0.4 | 50.2
